Experimental findings from ChEMBL document CHEMBL2311405, “Synthesis and biological evaluation of indenoisoquinolines that inhibit both tyrosyl-DNA phosphodiesterase I (Tdp1) and topoisomerase I (Top1)” (J Med Chem, 2013) are described below.

As usually defined, the GI50 is the concentration that inhibits growth by half. Low readings indicate more potent growth inhibition, high ones less potent growth inhibition. Usually IC50 stands for the concentration needed to halve the response being measured.

Active and inactive are the calls of the source. The rule behind the calls is not given here.

The subject of one experiment is MDA-MB-435. In words: Growth inhibition of human MDA-MB-435 cells. It is filed as functional.
The test system of the next experiment is HCT-116. Nature of the experiment: Growth inhibition of human HCT116 cells. It is filed as functional.
In another experiment the test system is SF-539. Nature of the experiment: Growth inhibition of human SF539 cells. It is filed as functional. The essentials: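 Human cancer cell line panel, compounds tested at concentrations up to 10 μM. GI50 per cell line is the mean of two determinations where a standard error is given, otherwise from one determination.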
Another experiment concerns UACC-62. In words: Growth inhibition of human UACC62 cells. Format: functional.
A further experiment has as its system HOP-62. Nature of the experiment: Growth inhibition of human HOP62 cells. It is filed as functional.
A further experiment has as its system OVCAR-3. Nature of the experiment: Growth inhibition of human OVCAR3 cells. It is filed as functional.
In a further experiment the test system is DU-145. Nature of the experiment: Growth inhibition of human DU145 cells. It is filed as functional.
In another experiment the test system is SN12C. Nature of the experiment: Growth inhibition of human SN12C cells. Format: functional.
The target of experiment [1] is T1, DNA topoisomerase 1 (Homo sapiens) (UniProt P11387).
T1 sequence (whole entry): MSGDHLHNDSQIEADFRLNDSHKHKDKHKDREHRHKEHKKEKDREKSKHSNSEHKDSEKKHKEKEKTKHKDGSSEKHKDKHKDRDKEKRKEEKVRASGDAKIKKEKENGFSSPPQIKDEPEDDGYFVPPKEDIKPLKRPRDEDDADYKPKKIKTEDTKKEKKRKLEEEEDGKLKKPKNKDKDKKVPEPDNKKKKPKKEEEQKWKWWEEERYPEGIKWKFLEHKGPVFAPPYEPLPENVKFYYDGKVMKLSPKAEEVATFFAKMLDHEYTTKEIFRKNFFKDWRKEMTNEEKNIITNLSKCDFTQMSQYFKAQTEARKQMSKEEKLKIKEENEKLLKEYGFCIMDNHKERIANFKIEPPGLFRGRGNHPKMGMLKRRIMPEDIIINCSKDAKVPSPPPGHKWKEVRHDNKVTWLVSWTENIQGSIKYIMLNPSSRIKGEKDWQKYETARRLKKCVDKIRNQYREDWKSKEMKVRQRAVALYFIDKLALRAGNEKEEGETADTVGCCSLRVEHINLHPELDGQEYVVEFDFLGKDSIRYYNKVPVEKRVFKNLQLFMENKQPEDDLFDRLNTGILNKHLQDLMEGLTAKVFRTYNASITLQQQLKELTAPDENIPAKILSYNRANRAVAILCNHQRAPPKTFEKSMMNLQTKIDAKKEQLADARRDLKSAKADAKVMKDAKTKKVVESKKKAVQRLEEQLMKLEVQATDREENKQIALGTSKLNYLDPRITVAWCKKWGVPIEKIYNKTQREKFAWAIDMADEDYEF
Nature of the experiment: Inhibition of recombinant Top1 (unknown origin) using 3'-[32P]-end-labeled 117 bp oligonucleotide as substrate after 20 mins by SDS-PAGE analysis relative to 1 uM MJ-3-65.

Experiment [2] has as its target T1, DNA topoisomerase 1 (Homo sapiens). Nature of the experiment: Inhibition of recombinant Top1 (unknown origin) using 3'-[32P]-end-labeled 117 bp oligonucleotide as substrate after 20 mins by SDS-PAGE analysis relative to 1 uM camptothecin.
The target is the same in experiment [3]. Nature of the experiment: Inhibition of recombinant Top1 (unknown origin) using 3'-[32P]-end-labeled 117 bp oligonucleotide as substrate assessed as suppression of DNA cleavage at 100 uM by SDS-PAGE analysis. The essentials: (§1)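 3′-[32P]-end-labeled 117-bp DNA at 2 nM incubated with recombinant Top1 at 25 °C for 20 min across a range of compound concentrations. Stopped with SDS (0.5% final) plus formamide loading dye, then 20% denaturing PAGE. Dried gels were phosphorimaged.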

In experiment [4] the target is Tyrosyl-DNA phosphodiesterase 1 (Homo sapiens, UniProt Q9NUW8). In words: Inhibition of recombinant Tdp1 (unknown origin) using 5'-[32P]-labeled single-stranded DNA oligonucleotide containing 3'-phosphotyrosine as substrate after 15 mins by PAGE analysis.
Tyrosyl-DNA phosphodiesterase 1, sequence (Q9NUW8 whole entry): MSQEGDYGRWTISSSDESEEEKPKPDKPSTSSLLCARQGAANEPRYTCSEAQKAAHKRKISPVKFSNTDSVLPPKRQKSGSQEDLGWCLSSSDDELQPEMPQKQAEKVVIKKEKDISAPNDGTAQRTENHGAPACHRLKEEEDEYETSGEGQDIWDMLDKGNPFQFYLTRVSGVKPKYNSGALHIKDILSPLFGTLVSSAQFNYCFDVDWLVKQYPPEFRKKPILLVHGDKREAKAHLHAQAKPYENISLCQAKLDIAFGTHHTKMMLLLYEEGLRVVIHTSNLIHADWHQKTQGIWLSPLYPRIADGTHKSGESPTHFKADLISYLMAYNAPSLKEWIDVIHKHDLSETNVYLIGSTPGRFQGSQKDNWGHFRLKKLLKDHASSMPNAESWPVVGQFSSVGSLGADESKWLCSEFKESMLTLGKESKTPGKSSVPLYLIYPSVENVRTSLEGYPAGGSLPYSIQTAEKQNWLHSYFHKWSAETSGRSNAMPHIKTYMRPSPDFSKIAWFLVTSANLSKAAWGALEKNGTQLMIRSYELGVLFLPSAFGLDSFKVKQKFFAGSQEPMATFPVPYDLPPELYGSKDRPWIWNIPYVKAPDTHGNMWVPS
Experiment [5] has as its target T1, DNA topoisomerase 1 (Homo sapiens). In words: Inhibition of recombinant Top1 (unknown origin) using 3'-[32P]-end-labeled 117 bp oligonucleotide as substrate after 20 mins by SDS-PAGE analysis. In a few lines:
as §1

For the compound `CN(C)CCCn1c2c(c3ccc(C#N)cc3c1=O)C(=O)c1ccccc1-2`, the GI50 in the experiment with MDA-MB-435 stood at 620 nM; with HCT-116, 50 nM; in the experiment on SF-539 it was 1120 nM; with UACC-62 it was 190 nM; in the experiment with HOP-62, 260 nM; in the experiment on OVCAR-3, 1720 nM. The results for the 50% growth inhibitory concentration (GI50) in the experiment with DU-145 and with SN12C were 240 nM and 190 nM, respectively. For the same compound, in experiment [1], the inhibition entry was “Active”.

As for `COc1ccc2c(c1)C(=O)c1c-2n(CCCN)c(=O)c2cc([N+](=O)[O-])ccc12`, the GI50 with HCT-116, in the experiment with SF-539, in the experiment with UACC-62, in the experiment on HOP-62 and with SN12C was less than 10 nM each time. Further, the inhibition result in experiment [2] was “Active”.

As to `COc1ccc2c(c1)C(=O)c1c-2n(CCCN(C)C)c(=O)c2cc(I)ccc12`, the inhibition result in [3] and in experiment [1] was “Active” each time.

For `CN(C)CCCn1c2c(c3ccc(C#N)cc3c1=O)C(=O)c1cc3c(cc1-2)OCO3`, in experiment [4], the IC50 was more than 111000 nM. Moreover, the inhibition result in experiment [3] was “Active”.

`COc1cccc2c1-c1c(c3ccc([N+](=O)[O-])cc3c(=O)n1CCCN)C2=O`: the inhibition result in experiment [2] is “Active”.

Regarding `COC(=O)C(=O)Nc1ccc2c3c(n(CCCN)c(=O)c2c1)-c1ccccc1C3=O`, the 50% growth inhibitory concentration (GI50) in the experiment on MDA-MB-435 turned out to be 3360 nM; in the experiment with HCT-116, 570 nM; in the experiment on SF-539, 6900 nM; in the experiment with UACC-62 it was 1220 nM; in the experiment with HOP-62 it was 650 nM; in the experiment on OVCAR-3 it was 4010 nM. Moreover, the 50% growth inhibitory concentration (GI50) with DU-145 turned out to be 1110 nM; with SN12C, 2530 nM. Further, the concentration for half-maximal inhibition (IC50) in [4] is 45000 nM. The inhibition result in experiment [5] is “inactive”.

Regarding `NCCCn1c2c(c3ccc(NCC(=O)O)cc3c1=O)C(=O)c1ccccc1-2`, the GI50 in the experiment on MDA-MB-435 stood at 1140 nM; in the experiment on HCT-116, 330 nM; in the experiment with SF-539, 1790 nM; in the experiment on UACC-62, 720 nM; with HOP-62, 650 nM; with OVCAR-3, 1600 nM. The GI50 came to 1510 nM in the experiment with DU-145 and 490 nM with SN12C. In [5], the inhibition result is “inactive”.

As to `COc1ccc2c(c1)-c1c(c3ccc([N+](=O)[O-])cc3c(=O)n1CCCn1ccnc1)C2=O`, the concentration for 50% growth inhibition (GI50) was 30 nM in the experiment with MDA-MB-435; less than 10 nM in the experiment on HCT-116; less than 10 nM in the experiment with SF-539; less than 10 nM with UACC-62; less than 10 nM in the experiment with HOP-62; 30 nM in the experiment on OVCAR-3. Besides, the 50% growth inhibitory concentration (GI50) with DU-145 and in the experiment with SN12C was less than 10 nM throughout. Also, the inhibition entry in experiment [3] was “inactive”. For the same compound, in experiment [1], the inhibition result was “Active”.
